Measured values published in ChEMBL document CHEMBL1275346, “Halogenation of 4-hydroxy/amino-3-methoxyphenyl acetamide TRPV1 agonists showed enhanced antagonism to capsaicin” (Bioorg Med Chem, 2010).

Legend:
[1] = target: T1, Transient receptor potential cation channel subfamily V member 1 (Rattus norvegicus, UniProt O35433); assay: Agonist activity at rat TRPV1 expressed in CHO cells assessed as increase of capsaicin-induced calcium uptake; assay type: functional, cell-based
Procedure, shortened: (§1)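 Functional ⁴⁵Ca²⁺ uptake assay in CHO cells heterologously expressing rat TRPV1. Values are mean ± SEM from three or more experiments.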

[2] = target: T1, Transient receptor potential cation channel subfamily V member 1; assay: Displacement of [3H]RTX from rat TRPV1 expressed in CHO cells; assay type: cell-based
Procedure, shortened: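 Binding competition against [³H]RTX on rat TRPV1 heterologously expressed in CHO cells. Mean ± SEM from three or more experiments.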

[3] = target: T1, Transient receptor potential cation channel subfamily V member 1; assay: Antagonist activity at rat TRPV1 expressed in CHO cells assessed as inhibition of capsaicin-induced calcium uptake; assay type: functional, cell-based; procedure, shortened: as §1
[4] = target: Transient receptor potential cation channel subfamily V member 1 (Rattus norvegicus) (UniProt O35433); assay: Agonist activity at rat TRPV1 expressed in CHO cells assessed as increase of capsaicin-induced calcium uptake relative to capsaicin; assay type: functional, cell-based
Sequence of Transient receptor potential cation channel subfamily V member 1 (Rattus norvegicus) (O35433 whole entry): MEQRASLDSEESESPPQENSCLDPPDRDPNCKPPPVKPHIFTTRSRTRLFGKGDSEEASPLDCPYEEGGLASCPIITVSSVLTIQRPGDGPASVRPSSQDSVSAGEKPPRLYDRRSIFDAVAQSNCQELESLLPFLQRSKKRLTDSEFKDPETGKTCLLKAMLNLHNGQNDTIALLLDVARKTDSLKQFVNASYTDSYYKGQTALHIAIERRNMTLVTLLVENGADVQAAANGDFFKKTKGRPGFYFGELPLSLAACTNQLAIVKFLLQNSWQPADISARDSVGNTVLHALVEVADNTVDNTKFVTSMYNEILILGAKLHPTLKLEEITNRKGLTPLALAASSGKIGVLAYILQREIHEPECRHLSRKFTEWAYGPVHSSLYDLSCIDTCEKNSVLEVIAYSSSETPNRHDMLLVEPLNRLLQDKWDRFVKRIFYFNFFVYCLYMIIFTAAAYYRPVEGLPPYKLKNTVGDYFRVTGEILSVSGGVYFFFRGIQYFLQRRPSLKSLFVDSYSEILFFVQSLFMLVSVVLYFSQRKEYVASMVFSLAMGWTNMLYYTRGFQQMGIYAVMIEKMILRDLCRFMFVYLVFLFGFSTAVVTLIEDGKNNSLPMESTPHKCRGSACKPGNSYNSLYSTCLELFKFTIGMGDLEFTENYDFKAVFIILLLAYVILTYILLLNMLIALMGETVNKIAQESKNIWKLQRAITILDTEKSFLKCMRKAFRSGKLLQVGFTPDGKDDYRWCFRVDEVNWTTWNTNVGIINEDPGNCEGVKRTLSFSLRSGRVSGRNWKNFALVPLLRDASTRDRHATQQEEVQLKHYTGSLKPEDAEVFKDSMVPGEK
Procedure, shortened: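 ⁴⁵Ca²⁺ uptake in CHO cells heterologously expressing rat TRPV1. Agonist efficacy is given as % of the maximal calcium uptake induced by 300 nM capsaicin. Mean ± SEM from three or more experiments.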

[5] = target: Transient receptor potential cation channel subfamily V member 1 (Rattus norvegicus) (UniProt O35433); assay: Partial antagonist activity at rat TRPV1 expressed in CHO cells assessed as inhibition of capsaicin-induced calcium uptake; assay type: functional, cell-based; details: concentration not given here
Procedure, shortened: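 ⁴⁵Ca²⁺ uptake antagonism assay in CHO cells heterologously expressing rat TRPV1. The value is the extent of partial antagonism of capsaicin-induced uptake. Mean ± SEM from three or more experiments.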

T1 sequence (O35433 whole entry): as above

Row | Compound | EC50 ([1]; cho) | Ki [2] | Ki ([3]; read-out: Ki) | Activity [4] | inhibition [5] | EC50 ([1]; read-out: EC50) | Ki ([3]; cho)
1 | COc1cc(CC(=O)NCc2ccc(C(C)(C)C)cc2)cc(I)c1O | Not Active | 89 nM | 17.2 nM | – | – | – | –
2 | COc1cc(CC(=O)NCc2ccc(C(C)(C)C)cc2)cc(Cl)c1OC(C)=O | – | 205 nM | 570 nM | 22% | – | – | –
3 | COc1cc(CC(=O)NCC(COC(=O)C(C)(C)C)Cc2ccc(C(C)(C)C)cc2)cc(Br)c1OC(C)=O (stereo not given) | Not Active | 13.6 nM | 72 nM | – | – | – | –
4 | CC(C)(C)C(=O)OCC(CNC(=O)Cc1cc(Cl)c(O)c(Cl)c1)Cc1ccc(C(C)(C)C)cc1 (stereo not given) | Not Active | 9.3 nM | 4.26 nM | – | – | – | –
5 | COc1cc(CC(=O)NCC(COC(=O)C(C)(C)C)Cc2ccc(C(C)(C)C)cc2)cc(Cl)c1N (stereo not given) | Not Active | 33.5 nM | 4.09 nM | – | – | – | –
6 | COc1cc(CC(=O)NCc2ccc(C(C)(C)C)cc2)c(I)cc1OC(C)=O | – | 378 nM | – | 8% | 85% | – | –
7 | COc1cc(CC(=O)NCC(COC(=O)C(C)(C)C)Cc2ccc(C)c(C)c2)c(I)cc1O (stereo not given) | – | 116 nM | – | 23% | 53% | – | –
8 | COc1cc(CC(=O)NCc2ccc(C(C)(C)C)cc2)c(Br)cc1O | – | 364 nM | – | 37% | 42% | – | –
9 | COc1cc(CC(=O)NCC(COC(=O)C(C)(C)C)Cc2ccc(C)c(C)c2)cc(Br)c1O (stereo not given) | – | 56.4 nM | – | 43% | 62% | – | –
10 | COc1cc(CC(=O)NCC(COC(=O)C(C)(C)C)Cc2ccc(C(C)(C)C)cc2)cc(Cl)c1O (stereo not given) | – | 31 nM | – | 25% | 76% | – | –
11 | COc1cc(CC(=O)NCC(COC(=O)C(C)(C)C)Cc2ccc(C(C)(C)C)cc2)cc(I)c1O (stereo not given) | Not Active | 22 nM | 2.8 nM | – | – | – | –
12 | COc1cc(CC(=O)NCC(COC(=O)C(C)(C)C)Cc2ccc(C)c(C)c2)cc(I)c1O (stereo not given) | – | 1630 nM | 225 nM | 6% | – | – | –
13 | COc1cc(CC(=O)NCc2ccc(C(C)(C)C)cc2)c(Cl)cc1OC(C)=O | – | 388 nM | – | 83% | 62% | – | –
14 | COc1cc(CC(=O)NCC(COC(=O)C(C)(C)C)Cc2ccc(C(C)(C)C)cc2)cc(Cl)c1OC(C)=O (stereo not given) | – | 21 nM | – | 28% | 58% | – | –
15 | COc1cc(CC(=O)NCC(COC(=O)C(C)(C)C)Cc2ccc(C(C)(C)C)cc2)c(Cl)cc1O (stereo not given) | – | 37.6 nM | – | 61% | 39% | – | –
16 | COc1cc(CC(=O)NCC(COC(=O)C(C)(C)C)Cc2ccc(C(C)(C)C)cc2)ccc1NS(C)(=O)=O (stereo not given) | – | 84.5 nM | – | 72% | 15% | – | –
17 | COc1cc(CC(=O)NCc2ccc(C(C)(C)C)cc2)ccc1O | – | 667 nM | – | – | – | 82 nM | Not Active
18 | CC(C)(C)C(=O)OCC(CNC(=O)Cc1cc(Br)cc(Br)c1)Cc1ccc(C(C)(C)C)cc1 (stereo not given) | Not Active | 210 nM | 108 nM | – | – | – | –
19 | COc1cc(CC(=O)NCC(COC(=O)C(C)(C)C)Cc2ccc(C(C)(C)C)cc2)c(I)cc1OC(C)=O (stereo not given) | Not Active | 19.5 nM | 53 nM | – | – | – | –
20 | COc1cc(CC(=O)NCC(COC(=O)C(C)(C)C)Cc2ccc(C(C)(C)C)cc2)ccc1O (stereo not given) | – | 13.1 nM | – | – | – | 4.08 nM | Not Active
21 | CC(C)(C)C(=O)OCC(CNC(=O)Cc1cc(Br)c(N)c(Br)c1)Cc1ccc(C(C)(C)C)cc1 (stereo not given) | Not Active | 11.3 nM | 4.3 nM | – | – | – | –
22 | COc1cc(CC(=O)NCC(COC(=O)C(C)(C)C)Cc2ccc(C(C)(C)C)cc2)c(Cl)cc1OC(C)=O (stereo not given) | – | 25.1 nM | – | 53% | 36% | – | –

Row | Compound | EC50 ([1]; cho) | Ki [2] | Ki ([3]; read-out: Ki) | Activity [4] | inhibition [5] | EC50 ([1]; read-out: EC50) | Ki ([3]; cho)
23 | CCCCCCCCC(=O)NCc1cc(OC)c(O)cc1I | Not Active | – | – | – | – | – | –
24 | COc1cc(CC(=O)NCc2ccc(C(C)(C)C)cc2)c(Cl)cc1O | – | 486 nM | – | – | – | 135 nM | Not Active
25 | COc1cc(CC(=O)NCc2ccc(C(C)(C)C)cc2)c(I)cc1O | – | 850 nM | – | 17% | 55% | – | –
26 | COc1cc(CC(=O)NCc2ccc(C(C)(C)C)cc2)c(Br)cc1OC(C)=O | – | 393 nM | – | 60% | 59% | – | –
27 | CC(C)(C)C(=O)OCC(CNC(=O)Cc1ccc(O)c(Br)c1)Cc1ccc(C(C)(C)C)cc1 (stereo not given) | – | 25.1 nM | – | 72% | 38% | – | –
28 | COc1cc(CC(=O)NCC(COC(=O)C(C)(C)C)Cc2ccc(C(C)(C)C)cc2)ccc1N (stereo not given) | – | 108 nM | – | – | – | 22.9 nM | Not Active
29 | CC(C)(C)C(=O)OCC(CNC(=O)Cc1cc(Cl)c(N)c(Cl)c1)Cc1ccc(C(C)(C)C)cc1 (stereo not given) | Not Active | 9.43 nM | 3.96 nM | – | – | – | –
30 | COc1cc(CC(=O)NCC(COC(=O)C(C)(C)C)Cc2ccc(C(C)(C)C)cc2)cc(Br)c1N (stereo not given) | Not Active | 79.1 nM | 3.4 nM | – | – | – | –
31 | CC(C)(C)C(=O)OCC(CNC(=O)Cc1cc(Br)c(O)c(Br)c1)Cc1ccc(C(C)(C)C)cc1 (stereo not given) | Not Active | 20.2 nM | 10.7 nM | – | – | – | –
32 | COc1cc(CC(=O)NCC(COC(=O)C(C)(C)C)Cc2ccc(C(C)(C)C)cc2)cc(I)c1OC(C)=O (stereo not given) | Not Active | 20.3 nM | 19.1 nM | – | – | – | –
33 | COc1cc(CC(=O)NCC(COC(=O)C(C)(C)C)Cc2ccc(C)c(C)c2)cc(I)c1OC(C)=O (stereo not given) | – | 4530 nM | – | 12% | 59% | – | –
34 | COc1cc(CC(=O)NCC(COC(=O)C(C)(C)C)Cc2ccc(C(C)(C)C)cc2)c(Br)cc1O (stereo not given) | – | 25.3 nM | – | 21% | 76% | – | –
35 | COc1cc(CC(=O)NCc2ccc(C(C)(C)C)cc2)cc(I)c1OC(C)=O | Not Active | 94 nM | 47.9 nM | – | – | – | –
36 | COc1cc(CC(=O)NCC(COC(=O)C(C)(C)C)Cc2ccc(C(C)(C)C)cc2)c(I)cc1O (stereo not given) | Not Active | 20.9 nM | 13.5 nM | – | – | – | –
37 | CC(C)(C)C(=O)OCC(CNC(=O)Cc1ccc(N)c(Br)c1)Cc1ccc(C(C)(C)C)cc1 (stereo not given) | – | 57 nM | – | 59% | 27% | – | –
38 | COc1cc(CC(=O)NCc2ccc(C(C)(C)C)cc2)cc(Br)c1O | – | 91 nM | 168 nM | 11% | – | – | –
39 | COc1cc(CC(=O)NCc2ccc(C(C)(C)C)cc2)cc(Cl)c1O | – | 164 nM | – | 25% | 66% | – | –
40 | COc1cc(CC(=O)NCc2ccc(C(C)(C)C)cc2)cc(Br)c1OC(C)=O | – | 166 nM | – | 9% | 89% | – | –
41 | COc1cc(CC(=O)NCC(COC(=O)C(C)(C)C)Cc2ccc(C(C)(C)C)cc2)c(Br)cc1NS(C)(=O)=O (stereo not given) | – | 42.9 nM | – | 14% | 64% | – | –
42 | COc1cc(CC(=O)NCC(COC(=O)C(C)(C)C)Cc2ccc(C(C)(C)C)cc2)cc(Br)c1O (stereo not given) | Not Active | 9.4 nM | 8.77 nM | – | – | – | –
43 | COc1cc(CC(=O)NCC(COC(=O)C(C)(C)C)Cc2ccc(C(C)(C)C)cc2)c(Br)cc1OC(C)=O (stereo not given) | – | 34.9 nM | – | 22% | 63% | – | –
44 | CC(C)(C)C(=O)OCC(CNC(=O)Cc1ccc(N)c(Cl)c1)Cc1ccc(C(C)(C)C)cc1 (stereo not given) | – | 790 nM | – | 85% | 24% | – | –
